Source: PMC3738144 (British Journal of Cancer, 2013)

Tests used:
[1] = tested on: patients with stage IIIB/IV NSCLC; assay type: in vivo, human
[2] = tested on: patients with stage IIIB/IV NSCLC; assay: Safety assessment: adverse events graded by CTCAE version 3.0; assay type: in vivo, human
[3] = Plasma pharmacokinetics of lenvatinib, carboplatin and paclitaxel; assay type: in vivo; conditions: human, oral
[4] = tested on: NSCLC (stage IIIB/IV) target lesions; assay: Antitumor activity by RECIST version 1.0; assay type: in vivo, human
Summary of the method: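 Chemotherapy-naïve stage IIIB/IV NSCLC patients (20–74 y, ECOG 0–1, ≥1 measurable lesion) took oral test compound continuously BID. […] Investigators assessed tumours by RECIST 1.0 every two cycles. PFS ran from treatment start to PD or death (Kaplan–Meier).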

[5] = tested on: plasma angiogenic proteins and cytokines; assay: Plasma biomarker; assay type: in vivo, human; conditions: median (minimum–maximum), lenvatinib with carboplatin/paclitaxel
[6] = 4 mg BID (n=22) with carboplatin/paclitaxel
[7] = 4 mg level (22 patients) with carboplatin/paclitaxel
[8] = 6 mg BID (n=6) with carboplatin/paclitaxel

In the case of COc1cc2nccc(Oc3ccc(NC(=O)NC4CC4)c(Cl)c3)c2cc1C(N)=O [lenvatinib, Lenvatinib], the “dose-limiting toxicities (DLTs)” value ([1]; 4 mg BID (n=6), dose-finding cohort) is reported as “No DLTs”, the “maximum tolerated dose (MTD) of lenvatinib” value ([1]; oral, with carboplatin (AUC 6)/paclitaxel (200 mg m^−2) day 1 every 3 weeks, advanced NSCLC) is reported as 4 mg BID and the “patients with a treatment-related serious AE” value (from here on “patients”) ([2]; 4 mg BID) is reported as 7 n. The “Anaemia Grade 3, treatment-related adverse event” value [2, 6] was 3 (14) n (%), the “Anaemia Grade 4, treatment-related adverse event” value [2, 6] was 0 n (%) and the “Anal abscess Grade 3, treatment-related adverse event” value [2, 6] was 1 (5) n (%). For the same compound, the “Anal abscess Grade 4, treatment-related adverse event” value [2, 6] was 0 n (%), the “Decreased appetite Grade 3, treatment-related adverse event” value [2, 6] was 1 (5) n (%) and the “Decreased appetite Grade 4, treatment-related adverse event” value [2, 6] was 0 n (%). The “Diarrhoea Grade 3, treatment-related adverse event” value [2, 6] was 1 (5) n (%), the “Diarrhoea Grade 4, treatment-related adverse event” value [2, 6] was 0 n (%) and the “Febrile neutropenia Grade 3, treatment-related adverse event” value [2, 6] was 5 (23) n (%). The “Febrile neutropenia Grade 4, treatment-related adverse event” value [2, 6] was 0 n (%), the “Gingival infection Grade 3, treatment-related adverse event” value [2, 6] was 1 (5) n (%) and the “Gingival infection Grade 4, treatment-related adverse event” value [2, 6] was 0 n (%). For the same compound, the “Hypertension Grade 3, treatment-related adverse event” value [2, 6] was 8 (36) n (%), the “Hypertension Grade 4, treatment-related adverse event” value [2, 6] was 0 n (%) and the “Hypocalcemia Grade 3, treatment-related adverse event” value [2, 6] was 1 (5) n (%). The “Hypocalcemia Grade 4, treatment-related adverse event” value [2, 6] was 0 n (%), the “Hyponatremia Grade 3, treatment-related adverse event” value [2, 6] was 1 (5) n (%) and the “Hyponatremia Grade 4, treatment-related adverse event” value [2, 6] was 0 n (%). The “Leukopenia Grade 3, treatment-related adverse event” value [2, 6] was 10 (46) n (%), the “Leukopenia Grade 4, treatment-related adverse event” value [2, 6] was 1 (5) n (%) and the “Lymphopenia Grade 3, treatment-related adverse event” value [2, 6] was 1 (5) n (%). For the same compound, the “Lymphopenia Grade 4, treatment-related adverse event” value [2, 6] was 0 n (%), the “Nausea Grade 3, treatment-related adverse event” value [2, 6] was 1 (5) n (%) and the “Nausea Grade 4, treatment-related adverse event” value [2, 6] was 0 n (%). The “Neurogenic bladder Grade 3, treatment-related adverse event” value [2, 6] was 1 (5) n (%), the “Neurogenic bladder Grade 4, treatment-related adverse event” value [2, 6] was 0 n (%) and the “Neutropenia Grade 3, treatment-related adverse event” value [2, 6] was 0 n (%). The “Neutropenia Grade 4, treatment-related adverse event” value [2, 6] was 21 (95) n (%), the “Peripheral sensory neuropathy Grade 3, treatment-related adverse event” value [2, 6] was 1 (5) n (%) and the “Peripheral sensory neuropathy Grade 4, treatment-related adverse event” value [2, 6] was 0 n (%). The “Pneumonia Grade 3, treatment-related adverse event” value [2, 6] was 1 (5) n (%), the “Pneumonia Grade 4, treatment-related adverse event” value [2, 6] was 0 n (%) and the “Proteinuria Grade 3, treatment-related adverse event” value [2, 6] was 2 (9) n (%). The “Proteinuria Grade 4, treatment-related adverse event” value [2, 6] was 0 n (%), the “Pyelonephritis Grade 3, treatment-related adverse event” value [2, 6] was 1 (5) n (%) and the “Pyelonephritis Grade 4, treatment-related adverse event” value [2, 6] was 0 n (%). The “Syncope Grade 3, treatment-related adverse event” value [2, 6] was 0 n (%), the “Syncope Grade 4, treatment-related adverse event” value [2, 6] was 0 n (%) and the “Thrombocytopenia Grade 3, treatment-related adverse event” value [2, 6] was 4 (18) n (%). For the same compound, the “Thrombocytopenia Grade 4, treatment-related adverse event” value [2, 6] was 2 (9) n (%), the “Thrombosis Grade 3, treatment-related adverse event” value [2, 6] was 1 (5) n (%) and the “Thrombosis Grade 4, treatment-related adverse event” value [2, 6] was 0 n (%). The “Vomiting Grade 3, treatment-related adverse event” value [2, 6] was 1 (5) n (%), the “Vomiting Grade 4, treatment-related adverse event” value [2, 6] was 0 n (%) and the “Weight decreased Grade 3, treatment-related adverse event” value [2, 6] was 1 (5) n (%). For the same compound, the “Weight decreased Grade 4, treatment-related adverse event” value [2, 6] was 0 n (%), the “alopecia incidence (all grades)” value [2, 7] was 95% and the “arthralgia incidence (all grades)” value [2, 7] was 95%. For the same compound, the “grade 3 or 4 febrile neutropenia” value [2, 7] was 23%, the “grade 3 or 4 hypertension” value [2, 7] was 36% and the “grade 3 or 4 leukopenia” value [2, 7] was 50%. The “grade 3 or 4 neutropenia” value [2, 7] was 95%, the “grade 3 or 4 thrombocytopenia” value [2, 7] was 27% and the “leukopenia incidence (all grades)” value [2, 7] was 95%. The “neutropenia incidence (all grades)” value [2, 7] was 95%, the “peripheral sensory neuropathy incidence (all grades)” value [2, 7] was 95% and the “patients” value ([2]; 6 mg BID) was 2 n. For the same compound, the “Anaemia Grade 3, treatment-related adverse event” value [2, 8] was 0 n (%), the “Anaemia Grade 4, treatment-related adverse event” value [2, 8] was 0 n (%) and the “Anal abscess Grade 3, treatment-related adverse event” value [2, 8] was 0 n (%). For the same compound, the “Anal abscess Grade 4, treatment-related adverse event” value [2, 8] was 0 n (%), the “Decreased appetite Grade 3, treatment-related adverse event” value [2, 8] was 0 n (%) and the “Decreased appetite Grade 4, treatment-related adverse event” value [2, 8] was 0 n (%). For the same compound, the “Diarrhoea Grade 3, treatment-related adverse event” value [2, 8] was 0 n (%), the “Diarrhoea Grade 4, treatment-related adverse event” value [2, 8] was 0 n (%) and the “Febrile neutropenia Grade 3, treatment-related adverse event” value [2, 8] was 1 (17) n (%). For the same compound, the “Febrile neutropenia Grade 4, treatment-related adverse event” value [2, 8] was 0 n (%), the “Gingival infection Grade 3, treatment-related adverse event” value [2, 8] was 1 (17) n (%) and the “Gingival infection Grade 4, treatment-related adverse event” value [2, 8] was 0 n (%). The “Hypertension Grade 3, treatment-related adverse event” value [2, 8] was 4 (67) n (%), the “Hypertension Grade 4, treatment-related adverse event” value [2, 8] was 0 n (%) and the “Hypocalcemia Grade 3, treatment-related adverse event” value [2, 8] was 0 n (%). For the same compound, the “Hypocalcemia Grade 4, treatment-related adverse event” value [2, 8] was 0 n (%), the “Hyponatremia Grade 3, treatment-related adverse event” value [2, 8] was 0 n (%) and the “Hyponatremia Grade 4, treatment-related adverse event” value [2, 8] was 0 n (%). For the same compound, the “Leukopenia Grade 3, treatment-related adverse event” value [2, 8] was 2 (33) n (%), the “Leukopenia Grade 4, treatment-related adverse event” value [2, 8] was 1 (17) n (%) and the “Lymphopenia Grade 3, treatment-related adverse event” value [2, 8] was 0 n (%). The “Lymphopenia Grade 4, treatment-related adverse event” value [2, 8] was 0 n (%), the “Nausea Grade 3, treatment-related adverse event” value [2, 8] was 0 n (%) and the “Nausea Grade 4, treatment-related adverse event” value [2, 8] was 0 n (%). The “Neurogenic bladder Grade 3, treatment-related adverse event” value [2, 8] was 0 n (%), the “Neurogenic bladder Grade 4, treatment-related adverse event” value [2, 8] was 0 n (%) and the “Neutropenia Grade 3, treatment-related adverse event” value [2, 8] was 0 n (%). For the same compound, the “Neutropenia Grade 4, treatment-related adverse event” value [2, 8] was 5 (83) n (%), the “Peripheral sensory neuropathy Grade 3, treatment-related adverse event” value [2, 8] was 0 n (%) and the “Peripheral sensory neuropathy Grade 4, treatment-related adverse event” value [2, 8] was 0 n (%). The “Pneumonia Grade 3, treatment-related adverse event” value [2, 8] was 2 (33) n (%), the “Pneumonia Grade 4, treatment-related adverse event” value [2, 8] was 0 n (%) and the “Proteinuria Grade 3, treatment-related adverse event” value [2, 8] was 0 n (%). The “Proteinuria Grade 4, treatment-related adverse event” value [2, 8] was 0 n (%), the “Pyelonephritis Grade 3, treatment-related adverse event” value [2, 8] was 0 n (%) and the “Pyelonephritis Grade 4, treatment-related adverse event” value [2, 8] was 0 n (%). For the same compound, the “Syncope Grade 3, treatment-related adverse event” value [2, 8] was 1 (17) n (%), the “Syncope Grade 4, treatment-related adverse event” value [2, 8] was 0 n (%) and the “Thrombocytopenia Grade 3, treatment-related adverse event” value [2, 8] was 0 n (%). The “Thrombocytopenia Grade 4, treatment-related adverse event” value [2, 8] was 0 n (%), the “Thrombosis Grade 3, treatment-related adverse event” value [2, 8] was 0 n (%) and the “Thrombosis Grade 4, treatment-related adverse event” value [2, 8] was 0 n (%). For the same compound, the “Vomiting Grade 3, treatment-related adverse event” value [2, 8] was 0 n (%), the “Vomiting Grade 4, treatment-related adverse event” value [2, 8] was 0 n (%) and the “Weight decreased Grade 3, treatment-related adverse event” value [2, 8] was 0 n (%). For the same compound, the “Weight decreased Grade 4, treatment-related adverse event” value [2, 8] was 0 n (%), the SAE febrile neutropenia ([2]; all 28 patients) was 7% and the SAE pneumonia ([2]; all 28 patients) was 7%. For the same compound, the deaths ([2]; all 28 patients) was “No deaths were reported”, the “patients” value ([2]; all 28 patients (4 and 6 mg BID)) was “Nine” and the “changes in mean QT interval and QTcF” value ([2]; combination or maintenance therapy) was “no changes of clinical importance”. For the same compound, the Cmax ([3]; 4 mg) was 97.5 ± 38.4 ng/mL, the Tmax ([3]; 4 mg, tmax, lenvatinib in plasma, lenvatinib 4 mg BID (n=6) with carboplatin/paclitaxel, median (minimum–maximum)) was 4.18 h and the Cmax ([3]; 6 mg) was 138 ± 35.3 ng/mL. For the same compound, the Tmax ([3]; 6 mg, Median time of maximum concentration (tmax), lenvatinib, across 4 and 6 mg BID groups) was 4.18 to 4.27 h, the AUC(0-t) ([3]; 6 mg, mean AUC(0−t), lenvatinib, across 4 and 6 mg BID groups) was 692 to 848 ng·h/mL and the “Best response CR” value [4, 6] was 1 (5) n (%). For the same compound, the “Best response NE” value [4, 6] was 1 (5) n (%), the “Best response PD” value [4, 6] was 1 (5) n (%) and the “Best response PR” value [4, 6] was 14 (64) n (%). For the same compound, the “Best response SD” value [4, 6] was 5 (23) n (%), the “ORR (CR+PR)” value [4, 6] was 15 (68) n (%) and the “Median PFS” value ([4]; 4 mg BID groups with carboplatin/paclitaxel) was 9.0 months. The “Best response CR” value [4, 8] was 0 (0) n (%), the “Best response NE” value [4, 8] was 2 (33) n (%) and the “Best response PD” value [4, 8] was 0 (0) n (%). For the same compound, the “Best response PR” value [4, 8] was 2 (33) n (%), the “Best response SD” value [4, 8] was 2 (33) n (%) and the “ORR (CR+PR)” value [4, 8] was 2 (33) n (%). For the same compound, the complete response ([4]; 22 patients at the 4 mg level) was 5%, the partial response ([4]; 22 patients at the 4 mg level) was 64% and the “Best response CR” value ([4]; Total (n=28)) was 1 (4) n (%). For the same compound, the “Best response NE” value ([4]; Total (n=28)) was 3 (11) n (%), the “Best response PD” value ([4]; Total (n=28)) was 1 (4) n (%) and the “Best response PR” value ([4]; Total (n=28)) was 16 (57) n (%). The “Best response SD” value ([4]; Total (n=28)) was 7 (25) n (%), the “ORR (CR+PR)” value ([4]; Total (n=28)) was 17 (61) n (%) and the “Median PFS” value ([4]; total) was 9.0 months. The “median duration of response” value ([4]; total) was 7.0 months, the “FGF-2 plasma, observed value” ([5]; Cycle 1 day 8 (n=26)) was 17.2 (7–59) pg ml^−1 and the “G-CSF plasma, observed value” ([5]; Cycle 1 day 8 (n=26)) was 7.6 (3–27) pg ml^−1. For the same compound, the “HGF plasma, observed value” ([5]; Cycle 1 day 8 (n=26)) was 244.0 (163–353) pg ml^−1, the “PDGF-B plasma, observed value” ([5]; Cycle 1 day 8 (n=26)) was 237.9 (14–2849) pg ml^−1 and the “SCF plasma, observed value” ([5]; Cycle 1 day 8 (n=26)) was 101.0 (54–173) pg ml^−1. For the same compound, the “FGF-2 plasma, observed value” ([5]; Cycle 1 day 22 (n=26)) was 16.0 (7–57) pg ml^−1, the “G-CSF plasma, observed value” ([5]; Cycle 1 day 22 (n=26)) was 7.5 (2–17) pg ml^−1 and the “IL-8 plasma, observed value” ([5]; Cycle 1 day 22 (n=26)) was 4.4 (3–15) pg ml^−1. The “SCF plasma, observed value” ([5]; Cycle 1 day 22 (n=26)) was 102.9 (43–184) pg ml^−1 and the “SDF1α plasma, observed value” ([5]; Cycle 1 day 22 (n=26)) was 76.9 (30–140) pg ml^−1.
